Source: ChEMBL document CHEMBL5042469, “Unique Molecular Interaction with the Histone Deacetylase 6 Catalytic Tunnel: Crystallographic and Biological Characterization of a Model Chemotype” (J Med Chem, 2021)
Active and inactive are the calls of the source. The rule behind the calls is not given here.

Legend:
MV4-11 [1] = experiment: Induction of apoptosis in human MV4-11 cells assessed as viable cells at 4 uM incubated for 15 mins by Annexin-V/FITC staining based FACS analysis (reference value: 84.58%); format: functional; conditions: MV4-11, 0.25 h, read-out: Activity
Summary of the method: (§1)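 MV4-11 cells were dosed, then washed twice in cold PBS and resuspended in binding buffer at 1×10^6 cells/mL. Cells were stained with FITC-annexin V and propidium iodide for 15 min in the dark, diluted with binding buffer and analysed by flow cytometry within 1 h. Quadrants: LL viable, LR early apoptotic, UR late apoptotic. Duplicate experiments averaged; DMSO control.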

MV4-11 [2] = experiment: Induction of apoptosis in human MV4-11 cells assessed as early apoptotic cells at 4 uM incubated for 15 mins by Annexin-V/FITC staining based FACS analysis (reference value: 7.28%); format: functional; conditions: 0.25 h; summary of the method: as §1
MV4-11 [3] = experiment: Induction of apoptosis in human MV4-11 cells assessed as late apoptotic cells at 2 uM incubated for 15 mins by Annexin-V/FITC staining based FACS analysis (reference value: 4.36%); format: functional; conditions: 0.25 h; summary of the method: as §1
MV4-11 [4] = experiment: Induction of apoptosis in human MV4-11 cells assessed as late apoptotic cells at 4 uM incubated for 15 mins by Annexin-V/FITC staining based FACS analysis (reference value: 4.36%); format: functional; conditions: 0.25 h; summary of the method: as §1
Histone deacetylase 5 = Histone deacetylase 5 (Homo sapiens, UniProt Q9UQL6); experiment: Inhibition of full length human HDAC5 using FAM-labeled acetylated peptide as substrate by electrophoretic mobility shift assay
Sequence of Histone deacetylase 5 (Q9UQL6 whole entry, canonical isoform): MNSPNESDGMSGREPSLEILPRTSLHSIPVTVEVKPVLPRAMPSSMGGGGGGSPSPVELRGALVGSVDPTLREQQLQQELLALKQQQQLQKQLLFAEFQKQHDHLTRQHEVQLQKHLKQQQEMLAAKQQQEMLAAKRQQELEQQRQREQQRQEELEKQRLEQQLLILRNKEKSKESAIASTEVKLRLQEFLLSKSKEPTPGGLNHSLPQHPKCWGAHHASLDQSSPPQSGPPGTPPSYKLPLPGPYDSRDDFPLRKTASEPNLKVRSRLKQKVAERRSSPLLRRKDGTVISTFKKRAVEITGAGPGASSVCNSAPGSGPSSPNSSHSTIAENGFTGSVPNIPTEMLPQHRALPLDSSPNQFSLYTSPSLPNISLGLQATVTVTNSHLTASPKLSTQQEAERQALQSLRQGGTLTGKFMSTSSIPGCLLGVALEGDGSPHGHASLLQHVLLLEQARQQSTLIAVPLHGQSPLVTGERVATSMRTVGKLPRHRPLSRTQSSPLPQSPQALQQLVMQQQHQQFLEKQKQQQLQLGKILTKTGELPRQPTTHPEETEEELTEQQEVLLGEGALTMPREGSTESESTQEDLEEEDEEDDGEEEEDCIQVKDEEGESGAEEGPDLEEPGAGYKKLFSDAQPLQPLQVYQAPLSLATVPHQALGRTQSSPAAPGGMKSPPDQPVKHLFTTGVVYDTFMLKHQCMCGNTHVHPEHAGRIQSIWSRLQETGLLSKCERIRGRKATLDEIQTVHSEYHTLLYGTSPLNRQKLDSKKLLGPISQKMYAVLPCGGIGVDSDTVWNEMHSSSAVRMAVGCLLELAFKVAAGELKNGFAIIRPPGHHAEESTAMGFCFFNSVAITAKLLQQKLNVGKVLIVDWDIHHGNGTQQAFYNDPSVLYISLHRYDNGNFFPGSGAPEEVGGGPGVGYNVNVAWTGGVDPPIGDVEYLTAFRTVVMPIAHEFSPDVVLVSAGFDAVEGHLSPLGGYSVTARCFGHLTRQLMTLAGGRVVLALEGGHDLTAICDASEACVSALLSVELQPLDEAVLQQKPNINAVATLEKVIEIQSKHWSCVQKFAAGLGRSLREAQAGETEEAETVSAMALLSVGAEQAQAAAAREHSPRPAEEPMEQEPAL
Summary of the method: (§2)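 Full-length human HDAC isoform enzymatic assay by electrophoretic mobility shift, using a FAM-labelled acetylated peptide substrate. […] Values are the mean of duplicate experiments with 95% confidence intervals.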

Histone deacetylase 4 = Histone deacetylase 4 (Homo sapiens, UniProt P56524); experiment: Inhibition of full length human HDAC4 using FAM-labeled acetylated peptide as substrate by electrophoretic mobility shift assay; summary of the method: as §2
Sequence of Histone deacetylase 4 (P56524 whole entry): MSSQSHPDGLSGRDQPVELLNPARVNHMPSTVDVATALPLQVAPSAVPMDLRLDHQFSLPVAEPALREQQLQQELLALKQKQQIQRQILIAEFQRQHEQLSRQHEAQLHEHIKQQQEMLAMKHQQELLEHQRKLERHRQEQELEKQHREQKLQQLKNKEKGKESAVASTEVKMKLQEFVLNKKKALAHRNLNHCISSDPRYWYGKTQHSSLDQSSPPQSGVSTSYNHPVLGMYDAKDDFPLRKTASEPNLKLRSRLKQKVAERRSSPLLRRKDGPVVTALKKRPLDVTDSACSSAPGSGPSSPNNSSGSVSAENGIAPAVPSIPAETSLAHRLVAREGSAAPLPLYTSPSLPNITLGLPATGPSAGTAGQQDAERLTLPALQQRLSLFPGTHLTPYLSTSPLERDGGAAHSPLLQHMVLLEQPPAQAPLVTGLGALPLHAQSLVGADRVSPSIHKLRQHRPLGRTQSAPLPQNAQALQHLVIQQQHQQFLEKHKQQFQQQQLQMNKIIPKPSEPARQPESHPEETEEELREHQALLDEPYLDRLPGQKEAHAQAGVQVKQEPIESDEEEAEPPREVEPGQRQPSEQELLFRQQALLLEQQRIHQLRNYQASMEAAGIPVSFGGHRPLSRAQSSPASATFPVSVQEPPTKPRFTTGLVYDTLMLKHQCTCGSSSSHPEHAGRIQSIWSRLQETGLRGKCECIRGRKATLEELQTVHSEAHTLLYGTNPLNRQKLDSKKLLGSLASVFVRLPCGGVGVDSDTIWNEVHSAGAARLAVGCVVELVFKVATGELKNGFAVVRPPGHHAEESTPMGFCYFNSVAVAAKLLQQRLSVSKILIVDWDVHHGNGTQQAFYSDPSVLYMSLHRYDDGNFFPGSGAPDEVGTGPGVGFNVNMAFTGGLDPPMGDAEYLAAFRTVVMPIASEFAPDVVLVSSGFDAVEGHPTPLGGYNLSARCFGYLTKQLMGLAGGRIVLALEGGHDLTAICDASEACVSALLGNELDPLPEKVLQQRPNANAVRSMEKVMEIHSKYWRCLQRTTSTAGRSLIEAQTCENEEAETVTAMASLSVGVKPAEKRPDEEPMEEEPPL

Histone deacetylase 7 = Histone deacetylase 7 (Homo sapiens, UniProt Q8WUI4); experiment: Inhibition of full length human HDAC7 using FAM-labeled acetylated peptide as substrate by electrophoretic mobility shift assay; summary of the method: as §2
Sequence of Histone deacetylase 7 (Q8WUI4 whole entry): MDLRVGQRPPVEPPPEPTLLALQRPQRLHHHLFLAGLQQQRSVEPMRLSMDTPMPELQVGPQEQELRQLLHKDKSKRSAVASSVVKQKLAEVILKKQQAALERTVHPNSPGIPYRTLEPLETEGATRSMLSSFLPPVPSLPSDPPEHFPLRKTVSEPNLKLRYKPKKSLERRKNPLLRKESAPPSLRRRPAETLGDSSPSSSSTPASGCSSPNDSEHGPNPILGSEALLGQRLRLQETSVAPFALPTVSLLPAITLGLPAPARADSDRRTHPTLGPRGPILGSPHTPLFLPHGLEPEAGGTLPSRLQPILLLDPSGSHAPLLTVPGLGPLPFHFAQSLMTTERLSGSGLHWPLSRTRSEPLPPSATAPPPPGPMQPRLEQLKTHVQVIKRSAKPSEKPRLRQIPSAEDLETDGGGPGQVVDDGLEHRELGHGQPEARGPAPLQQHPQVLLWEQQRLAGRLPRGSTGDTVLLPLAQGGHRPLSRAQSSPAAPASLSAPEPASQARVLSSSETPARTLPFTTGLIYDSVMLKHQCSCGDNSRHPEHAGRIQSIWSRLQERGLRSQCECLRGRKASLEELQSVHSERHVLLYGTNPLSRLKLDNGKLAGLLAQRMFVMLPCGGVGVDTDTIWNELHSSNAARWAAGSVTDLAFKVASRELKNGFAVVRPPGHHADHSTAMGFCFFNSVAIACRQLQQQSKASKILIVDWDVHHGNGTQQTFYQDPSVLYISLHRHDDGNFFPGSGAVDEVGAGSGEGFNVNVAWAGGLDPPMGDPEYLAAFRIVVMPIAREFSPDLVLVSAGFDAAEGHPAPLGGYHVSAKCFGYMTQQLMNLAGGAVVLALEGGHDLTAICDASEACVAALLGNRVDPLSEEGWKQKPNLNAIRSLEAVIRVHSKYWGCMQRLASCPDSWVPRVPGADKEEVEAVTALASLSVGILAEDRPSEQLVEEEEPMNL

[5] = target: T1, Protein deacetylase HDAC6 (Homo sapiens, UniProt Q9UBN7); experiment: Binding affinity to human HDAC6 by jump dilution assay
T1 sequence (Q9UBN7 whole entry): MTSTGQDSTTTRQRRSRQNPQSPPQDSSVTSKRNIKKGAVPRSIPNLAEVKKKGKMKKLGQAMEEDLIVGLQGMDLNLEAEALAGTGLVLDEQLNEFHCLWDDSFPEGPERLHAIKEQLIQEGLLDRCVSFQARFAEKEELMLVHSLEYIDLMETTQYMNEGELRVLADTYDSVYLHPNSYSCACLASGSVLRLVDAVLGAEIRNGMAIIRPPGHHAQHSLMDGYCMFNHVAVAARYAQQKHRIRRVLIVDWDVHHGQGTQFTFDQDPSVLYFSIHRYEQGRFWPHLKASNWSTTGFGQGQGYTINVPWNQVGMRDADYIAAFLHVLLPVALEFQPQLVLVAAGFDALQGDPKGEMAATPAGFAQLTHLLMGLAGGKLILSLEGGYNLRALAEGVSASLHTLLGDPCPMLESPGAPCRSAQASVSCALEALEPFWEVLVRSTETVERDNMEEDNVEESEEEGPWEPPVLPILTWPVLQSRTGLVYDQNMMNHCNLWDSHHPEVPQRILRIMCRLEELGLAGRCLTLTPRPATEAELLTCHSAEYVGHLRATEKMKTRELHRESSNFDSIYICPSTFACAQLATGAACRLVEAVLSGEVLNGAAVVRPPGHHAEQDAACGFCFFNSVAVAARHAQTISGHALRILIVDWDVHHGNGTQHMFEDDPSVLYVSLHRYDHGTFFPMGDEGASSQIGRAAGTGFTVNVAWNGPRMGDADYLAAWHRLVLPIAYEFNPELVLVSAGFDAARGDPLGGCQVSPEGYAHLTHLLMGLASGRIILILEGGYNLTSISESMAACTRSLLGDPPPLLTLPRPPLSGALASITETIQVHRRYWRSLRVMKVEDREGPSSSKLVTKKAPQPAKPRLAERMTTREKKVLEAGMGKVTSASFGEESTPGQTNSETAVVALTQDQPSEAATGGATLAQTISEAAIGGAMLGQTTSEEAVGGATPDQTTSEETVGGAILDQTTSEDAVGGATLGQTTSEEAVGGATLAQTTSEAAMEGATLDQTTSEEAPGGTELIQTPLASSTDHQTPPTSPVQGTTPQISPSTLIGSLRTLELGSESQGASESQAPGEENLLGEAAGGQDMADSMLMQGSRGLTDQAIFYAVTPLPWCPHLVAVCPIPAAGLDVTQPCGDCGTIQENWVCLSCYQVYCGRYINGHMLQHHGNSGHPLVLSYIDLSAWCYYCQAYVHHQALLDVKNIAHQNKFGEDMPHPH

Histone deacetylase 9 = Histone deacetylase 9 (Homo sapiens, UniProt Q9UKV0); experiment: Inhibition of full length human HDAC9 using FAM-labeled acetylated peptide as substrate by electrophoretic mobility shift assay; summary of the method: as §2
Sequence of Histone deacetylase 9 (Q9UKV0 whole entry): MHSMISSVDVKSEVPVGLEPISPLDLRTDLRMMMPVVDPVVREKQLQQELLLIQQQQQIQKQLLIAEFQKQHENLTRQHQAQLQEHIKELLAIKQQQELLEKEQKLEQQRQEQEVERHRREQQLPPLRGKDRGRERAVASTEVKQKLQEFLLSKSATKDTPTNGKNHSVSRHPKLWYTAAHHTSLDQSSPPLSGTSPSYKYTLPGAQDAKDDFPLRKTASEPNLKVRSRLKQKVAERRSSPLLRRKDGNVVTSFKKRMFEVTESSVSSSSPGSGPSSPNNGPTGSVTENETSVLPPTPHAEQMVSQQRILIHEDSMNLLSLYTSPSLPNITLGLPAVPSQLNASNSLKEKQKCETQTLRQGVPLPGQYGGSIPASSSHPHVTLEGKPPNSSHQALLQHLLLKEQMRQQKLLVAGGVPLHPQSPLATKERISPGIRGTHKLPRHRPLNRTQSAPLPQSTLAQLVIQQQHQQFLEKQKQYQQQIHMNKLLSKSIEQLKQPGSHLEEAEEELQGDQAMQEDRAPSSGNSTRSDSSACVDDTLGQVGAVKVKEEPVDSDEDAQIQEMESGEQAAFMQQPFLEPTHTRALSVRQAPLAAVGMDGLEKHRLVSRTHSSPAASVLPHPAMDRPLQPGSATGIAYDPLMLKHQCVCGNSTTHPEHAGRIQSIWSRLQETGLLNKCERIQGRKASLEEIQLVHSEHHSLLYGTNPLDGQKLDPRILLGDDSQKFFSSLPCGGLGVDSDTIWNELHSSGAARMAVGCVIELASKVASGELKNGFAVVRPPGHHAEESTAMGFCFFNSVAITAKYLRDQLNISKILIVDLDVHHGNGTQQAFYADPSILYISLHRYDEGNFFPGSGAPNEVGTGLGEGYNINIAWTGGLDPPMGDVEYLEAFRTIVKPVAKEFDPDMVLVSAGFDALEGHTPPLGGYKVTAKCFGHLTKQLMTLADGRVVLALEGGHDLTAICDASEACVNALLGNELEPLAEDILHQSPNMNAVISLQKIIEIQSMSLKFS

[6] = target: Polyamine deacetylase HDAC10 (Homo sapiens, UniProt Q969S8); experiment: Inhibition of full length human HDAC10 using FAM-labeled acetylated peptide as substrate by electrophoretic mobility shift assay; summary of the method: as §2
Sequence of Polyamine deacetylase HDAC10 (Q969S8 whole entry): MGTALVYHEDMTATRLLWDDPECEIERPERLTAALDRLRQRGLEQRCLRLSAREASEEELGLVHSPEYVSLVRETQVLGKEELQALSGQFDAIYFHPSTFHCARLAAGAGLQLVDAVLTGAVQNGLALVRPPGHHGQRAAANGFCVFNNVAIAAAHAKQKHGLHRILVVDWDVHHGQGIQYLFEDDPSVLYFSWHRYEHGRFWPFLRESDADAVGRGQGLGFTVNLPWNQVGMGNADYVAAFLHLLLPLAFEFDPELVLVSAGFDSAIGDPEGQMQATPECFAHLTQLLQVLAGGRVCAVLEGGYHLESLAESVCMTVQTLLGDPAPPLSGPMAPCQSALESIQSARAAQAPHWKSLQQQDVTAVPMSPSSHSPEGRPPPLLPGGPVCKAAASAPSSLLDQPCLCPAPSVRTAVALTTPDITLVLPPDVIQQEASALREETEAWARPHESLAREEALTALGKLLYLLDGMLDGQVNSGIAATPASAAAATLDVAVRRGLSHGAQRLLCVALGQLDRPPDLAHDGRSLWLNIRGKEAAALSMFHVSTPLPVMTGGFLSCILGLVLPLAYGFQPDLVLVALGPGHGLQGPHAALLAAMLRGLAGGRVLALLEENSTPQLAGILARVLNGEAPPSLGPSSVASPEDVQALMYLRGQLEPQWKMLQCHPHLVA

MV4-11 [7] = experiment: Induction of apoptosis in human MV4-11 cells assessed as viable cells at 0.50 uM incubated for 15 mins by Annexin-V/FITC staining based FACS analysis (reference value: 35.53%); format: functional; conditions: MV4-11, 0.25 h, read-out: Activity; summary of the method: as §1
MV4-11 [8] = experiment: Induction of apoptosis in human MV4-11 cells assessed as viable cells at 2 uM incubated for 15 mins by Annexin-V/FITC staining based FACS analysis (reference value: 35.53%); format: functional; conditions: MV4-11, 0.25 h, read-out: Activity; summary of the method: as §1
MV4-11 [9] = experiment: Induction of apoptosis in human MV4-11 cells assessed as viable cells at 4 uM incubated for 15 mins by Annexin-V/FITC staining based FACS analysis (reference value: 35.53%); format: functional; conditions: MV4-11, 0.25 h, read-out: Activity; summary of the method: as §1
MV4-11 [10] = experiment: Induction of ROS generation in human MV4-11 cells at 10 uM measured over 4 hrs by DCFDA staning based spectrophotometric analysis; format: functional, cell-based
Summary of the method: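 MV4-11 cells were washed once in PBS and loaded with DCFDA (33 μM) for 30 min at 37 °C in the dark. Cells were then washed, resuspended in supplemental buffer and dosed with compound. Fluorescence (Ex/Em 485/535) was followed for up to 4 h against a DMSO control.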

[11] = Stability in mouse plasma assessed as compound remaining measured after 15 mins; format: ADME, cell-free; conditions: read-out: Stability
[12] = Stability in human whole blood assessed as compound remaining measured after 15 mins; format: ADME, tissue-based; conditions: read-out: Stability
[13] = Half life in mouse plasma incubated for 1 hr; format: ADME, cell-free
Summary of the method: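 Compound was incubated in mouse plasma or in pooled human whole blood. […] Triplicate studies, averaged.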

[14] = target: T2, Protein deacetylase HDAC6 (Homo sapiens) (UniProt Q9UBN7); experiment: Binding affinity to human HDAC6 assessed as residence time by two-step reversible inhibition model
T2 sequence (whole entry): T1 sequence (Q9UBN7 whole entry)

Ramos = experiment: Anti-proliferative activity against human Ramos cells assessed as cell viability measured after 72 hrs by Cell-Titer assay; format: functional, cell-based
Summary of the method: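 Cells were plated in 96-well plates and received compound or vehicle (0.5% DMSO) 24 h later. CellTiter-Blue was added at 72 h and fluorescence read at 560/590 nm. IC50 derived by non-linear regression.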

Row | IC50 (Histone deacetylase 5) | IC50 (Histone deacetylase 4) | IC50 (Histone deacetylase 7) | Ki [5] | IC50 (Histone deacetylase 9) | IC50 [6] | remaining at 0.25 h [11] | remaining at 0.25 h [12] | t1/2 [13] | TIME [14] | IC50 (Ramos) | SMILES | viability at 4 µM (MV4-11 [1]) | Activity (MV4-11 [2]) | Activity (MV4-11 [3]) | Activity (MV4-11 [4]) | viability at 0.5 µM (MV4-11 [7]) | viability at 2 µM (MV4-11 [8]) | viability at 4 µM (MV4-11 [9]) | Activity (MV4-11 [10])
1 | – | – | – | – | – | – | – | – | – | – | – | O=C(CCCCCCNC(=O)c1cnc(N(c2ccccc2)c2ccccc2Cl)nc1)NO [CITARINOSTAT] | 40.9% | 38.98% | 13.33% | 15.54% | – | – | – | –
2 | 8650 nM | > 10000 nM | 7290 nM | 0.7 nM | 2750 nM | 572 nM | 88.1% | 88% | 1.83 h | 2.37 h | 300 nM | O=C(NO)c1ccc(CN(Cc2cccnc2)S(=O)(=O)c2cc(F)c(F)c(F)c2F)cc1 | – | – | – | – | 28.4% | 9.59% | 7.96% | Active
